# Source: ChEMBL document CHEMBL1124175, “Stereoisomers of allenic amines as inactivators of monoamine oxidase type B. Stereochemical probes of the active site” (J Med Chem, 1988)
# How the values were obtained:
# [1] = target: T1, Amine oxidase [flavin-containing] B (Bos taurus, UniProt P56560); experiment: Inhibitory activity against Monoamine Oxidase B of Bovine liver in competitive inhibition assay at 25 degree C (pH=7.4)
# T1 sequence (P56560 whole entry): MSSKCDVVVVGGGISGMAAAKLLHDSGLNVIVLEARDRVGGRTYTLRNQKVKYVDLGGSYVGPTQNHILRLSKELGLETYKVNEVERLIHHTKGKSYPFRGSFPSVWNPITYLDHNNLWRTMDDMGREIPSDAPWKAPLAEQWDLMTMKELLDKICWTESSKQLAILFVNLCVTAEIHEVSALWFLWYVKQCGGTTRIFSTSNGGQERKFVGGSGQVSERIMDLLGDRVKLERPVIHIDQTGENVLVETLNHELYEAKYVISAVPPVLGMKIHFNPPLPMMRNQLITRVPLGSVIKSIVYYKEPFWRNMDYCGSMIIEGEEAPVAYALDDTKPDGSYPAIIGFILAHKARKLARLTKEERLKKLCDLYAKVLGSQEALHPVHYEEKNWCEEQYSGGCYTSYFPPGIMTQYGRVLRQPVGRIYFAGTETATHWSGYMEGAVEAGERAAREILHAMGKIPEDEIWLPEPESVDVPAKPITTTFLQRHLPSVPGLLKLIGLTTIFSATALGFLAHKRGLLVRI
# [2] = target: T2, Amine oxidase [flavin-containing] B (Rattus norvegicus, UniProt P19643); experiment: Competitive inhibition of Rat liver Monoamine Oxidase B at 37 degree C (pH= 7.4)
# T2 sequence (P19643 whole entry): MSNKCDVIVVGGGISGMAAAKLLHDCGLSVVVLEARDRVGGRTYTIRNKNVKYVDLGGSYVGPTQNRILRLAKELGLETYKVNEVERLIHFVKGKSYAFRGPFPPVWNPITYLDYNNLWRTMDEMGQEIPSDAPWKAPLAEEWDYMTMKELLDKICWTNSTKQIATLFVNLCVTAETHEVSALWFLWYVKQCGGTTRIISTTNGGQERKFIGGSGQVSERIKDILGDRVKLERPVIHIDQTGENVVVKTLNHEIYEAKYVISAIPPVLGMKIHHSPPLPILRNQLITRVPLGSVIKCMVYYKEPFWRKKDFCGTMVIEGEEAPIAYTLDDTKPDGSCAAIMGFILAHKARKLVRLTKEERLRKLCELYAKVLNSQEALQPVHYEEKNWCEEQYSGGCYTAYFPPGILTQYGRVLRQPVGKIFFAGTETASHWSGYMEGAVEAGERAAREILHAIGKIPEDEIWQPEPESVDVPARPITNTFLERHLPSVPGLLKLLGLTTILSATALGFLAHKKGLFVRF
# [3] = target: T1, Amine oxidase [flavin-containing] B; experiment: In vitro inhibition of bovine monoamine oxidase B.
# In short: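 Beef liver mitochondrial MAO was purified and assayed spectrophotometrically in 67 mM potassium phosphate, pH 7.2, at 25 °C. MAO (0.002 unit) was run with benzylamine hydrochloride (100, 200, 300 or 400 µM) and inhibitor at various concentrations. Initial rates of benzaldehyde formation were read at 250 nm, four replicates per combination, and competitive Ki was fitted from the initial rates.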
# Bos taurus = species on record: Bos taurus; experiment: Competitive inhibition of Bovine liver MAO-B at […]; type: functional
# [4] = target: T1, Amine oxidase [flavin-containing] B; experiment: Kinetic parameter for the time dependent inhibition of Bovine liver Monoamine Oxidase B at 25 degrees C (pH= 7.4).; conditions: cattle; for kinact: read-out: k2 (converted)
# In short: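 Purified beef liver mitochondrial MAO (0.02 unit) was preincubated at 25 °C in 50 mM potassium phosphate, pH 7.4, with allenic amine (1 µM-10 mM). Aliquots taken over time were assayed in duplicate for residual activity against benzylamine at 250 nm. kobsd came from nonlinear fit to E = E0 exp(-kobsd t) + E∞, and k2 and Ki by Kitz-Wilson analysis. For slow inactivators, k2 came from kobsd at one concentration plus a separately measured competitive Ki.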
# [5] = target: T2, Amine oxidase [flavin-containing] B; experiment: Competitive inhibition of Rat liver Monoamine Oxidase B at 30 degree C (pH= 7.2)
SMILES,Ki [1],Ki [3],k2 [4],further results
CN[C@H](C)c1ccccc1,630 µM,,,
CN[C@@H](C)c1ccccc1,1600 µM,,,
CN[C@H](C)Cc1ccccc1,800 µM,,,Ki [2]: 550 µM
C[C@@H](N)c1ccccc1,,190 µM,,
C[C@H](N)c1ccccc1,520 µM,,,Ki (Bos taurus): 150 µM
CN[C@@H]1CCCc2ccccc21,12 µM,,,
CN[C@H]1CCCc2ccccc21,1.4 µM,,,
CC=C=CCN(C)[C@@H](C)c1ccccc1 (mixture of isomers),,2600 µM,0.012 min⁻¹,
CC=C=CCN(C)[C@H]1CCCc2ccccc21 (mixture of isomers),,150 µM,0.012 min⁻¹,
CC=C=CCN(C)[C@@H]1CCCc2ccccc21 (mixture of isomers),,250 µM,0.13 min⁻¹,
CC=C=CCN(C)C[C@H](C)c1ccccc1 (mixture of isomers),,180 µM,,kinact [4]: 0.00015 s⁻¹
CC=C=CCN(C)C[C@@H](C)c1ccccc1 (mixture of isomers),,690 µM,,kinact [4]: 0.000117 s⁻¹
CC=C=CCN(C)[C@H](C)c1ccccc1 (mixture of isomers),,1800 µM,,kinact [4]: 0.00733 s⁻¹
CC=C=CCN(C)[C@@H](C)c1ccccc1 (stereo in doubt),,1100 µM,,kinact [4]: 0.000117 s⁻¹
CC=C=CCN(C)[C@H]1CCCc2ccccc21 (stereo in doubt),,150 µM,0.0006 min⁻¹,
CC=C=CCN(C)[C@@H]1CCCc2ccccc21 (stereo in doubt),,200 µM,0.8 min⁻¹,
CC=C=CCN(C)[C@H](C)c1ccccc1 (stereo in doubt),,730 µM,0.61 min⁻¹,
CC=C=CCN(C)C (stereo in doubt; 1 (R)),,59 µM,,kinact [4]: 0.00367 s⁻¹
CC=C=CCN(C)C (stereo in doubt; 1 (S)),,100 µM,0.29 min⁻¹,
CC=C=CCN(C)Cc1ccccc1.O=C(O)C(=O)O (stereo in doubt; 2 (R)),,200 µM,1 min⁻¹,
CC=C=CCN(C)Cc1ccccc1.O=C(O)C(=O)O (stereo in doubt; 2 (S)),,820 µM,0.16 min⁻¹,
CC=C=CCN(C)CCc1ccccc1 (stereo in doubt; 4 (R)),,430 µM,0.99 min⁻¹,
CC=C=CCN(C)CCc1ccccc1 (stereo in doubt; 4 (S)),,650 µM,0.13 min⁻¹,
C[C@H](N)Cc1ccccc1 [DEXTROAMPHETAMINE],300 µM,,,Ki [5]: 580 µM; Ki [2]: 160 µM
C[C@@H](N)Cc1ccccc1 [LEVAMFETAMINE],380 µM,,,Ki [5]: 760 µM; Ki [2]: 180 µM
CN[C@@H](C)Cc1ccccc1 [METHAMPHETAMINE],550 µM,,,Ki [2]: 270 µM
